Measured values as given in ChEMBL document CHEMBL1153760, “Identification and structure-activity relationships of chromene-derived selective estrogen receptor modulators for treatment of postmenopausal symptoms” (J Med Chem, 2009).
pIC50: −log10 of the molar value. Active and inactive are the calls of the source. The rule behind the calls is not given here.

Columns and labels:
Rattus norvegicus [1] = assay: Uterotropic activity in rat assessed as stimulation of estrone-induced uterine weight at 1 mg/kg, po QD after 3 days; format: functional; conditions: Uterus, 72 h
Estrogen receptor beta = Estrogen receptor beta (Homo sapiens, UniProt Q92731); assay: Inhibition of fluormone ES2 binding to estrogen receptor beta after 1 hr by fluorescence polarization assay
Chain of Estrogen receptor beta (Q92731 whole entry): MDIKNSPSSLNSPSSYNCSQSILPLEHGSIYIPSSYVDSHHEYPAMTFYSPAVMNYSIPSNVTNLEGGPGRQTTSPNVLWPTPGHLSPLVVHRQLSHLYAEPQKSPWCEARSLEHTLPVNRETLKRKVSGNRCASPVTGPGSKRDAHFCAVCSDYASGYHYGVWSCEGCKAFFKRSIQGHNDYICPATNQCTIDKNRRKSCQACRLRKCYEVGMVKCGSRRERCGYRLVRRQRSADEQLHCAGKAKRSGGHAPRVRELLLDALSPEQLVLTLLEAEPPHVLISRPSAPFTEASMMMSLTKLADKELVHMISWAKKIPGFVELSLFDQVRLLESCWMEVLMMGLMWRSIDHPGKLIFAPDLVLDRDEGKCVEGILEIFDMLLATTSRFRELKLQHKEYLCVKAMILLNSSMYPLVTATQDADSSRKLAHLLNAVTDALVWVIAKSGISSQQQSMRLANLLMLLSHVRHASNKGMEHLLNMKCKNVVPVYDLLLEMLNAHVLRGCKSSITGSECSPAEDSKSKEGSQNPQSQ

Estrogen receptor [2] = target: T1, Estrogen receptor (Homo sapiens, UniProt P03372); assay: Antagonist activity at estrogen receptor in human Ishikawa cells assessed as 17-beta-estradiol-induced alkaline phosphatase activity after 3 days by chemiluminescence assay; format: functional, cell-based
T1 sequence (P03372 whole entry): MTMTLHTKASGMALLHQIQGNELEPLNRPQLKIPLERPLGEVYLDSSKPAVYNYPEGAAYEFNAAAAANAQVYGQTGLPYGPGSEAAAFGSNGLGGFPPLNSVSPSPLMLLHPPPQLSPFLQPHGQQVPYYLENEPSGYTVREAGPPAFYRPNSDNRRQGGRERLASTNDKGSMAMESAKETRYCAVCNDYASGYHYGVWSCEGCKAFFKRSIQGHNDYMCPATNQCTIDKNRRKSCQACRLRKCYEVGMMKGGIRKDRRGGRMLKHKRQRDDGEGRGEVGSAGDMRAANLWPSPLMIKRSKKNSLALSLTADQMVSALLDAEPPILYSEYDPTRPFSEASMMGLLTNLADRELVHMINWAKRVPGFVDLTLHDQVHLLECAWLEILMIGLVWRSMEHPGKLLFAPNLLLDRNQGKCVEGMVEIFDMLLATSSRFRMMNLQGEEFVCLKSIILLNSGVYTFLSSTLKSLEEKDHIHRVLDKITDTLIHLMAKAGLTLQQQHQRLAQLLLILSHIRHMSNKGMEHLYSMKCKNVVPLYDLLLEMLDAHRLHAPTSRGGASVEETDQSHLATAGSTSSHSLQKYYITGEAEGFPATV

Rattus norvegicus [3] = species: Rattus norvegicus; assay: animal or person; format: functional; conditions: Uterus, 72 h, route oral
Estrogen receptor [4] = target: T1, Estrogen receptor; assay: Displacement of radiolabeled estrogen from estrogen receptor alpha by scintillation counting
[5] = Oral bioavailability in rat at 10 mg/kg administered as single dose by LC-MS/MS analysis; format: ADME, organism-based; conditions: in vivo
In short: (§1)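 Single-dose rat pharmacokinetics. IV dosing at 1-3 mg/kg as a solution in 10% β-cyclodextrin; oral gavage at 10 mg/kg as a uniform suspension in 0.5% methylcellulose. Blood (0.5 mL) collected into heparinized tubes by orbital sinus puncture after dosing. Plasma extracted into acetonitrile with an internal standard and analysed by LC-MS-MS against standards to obtain PK parameters.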

[6] = Cmax in rats after 10 mg/kg oral dose; format: ADME, organism-based; parameters: dose 10 mg/kg, route oral; conditions: rat, in vivo; in short: as §1
[7] = Half life in rat at 10 mg/kg, po administered as single dose by LC-MS/MS analysis; format: ADME, organism-based; parameters: dose 10 mg/kg, route oral; conditions: in vivo; in short: as §1
[8] = Tmax in rat at 10 mg/kg, po administered as single dose by LC-MS/MS analysis; format: ADME, organism-based; parameters: dose 10 mg/kg, route oral; conditions: in vivo; in short: as §1
[9] = AUC in rat at 10 mg/kg, po administered as single dose by LC-MS/MS analysis; format: ADME, organism-based; parameters: dose 10 mg/kg, route oral; conditions: plasma; in short: as §1
Rattus norvegicus [10] = assay: Effect on bone turnover in ovariectomized rat assessed as prevention of tibial bone density at 1 mg/kg, po administered daily measured after 6 weeks by ex vivo peripheral quantitative computerized tomography; format: functional, organism-based; parameters: dose 1 mg/kg
Rattus norvegicus [11] = assay: Estrogenic activity in ovariectomized rat assessed as minor increase in uterine epithelial thickness at 1 mg/kg, po administered daily measured after 6 week by immunohistochemical analysis; format: functional, organism-based; parameters: dose 1 mg/kg
Rattus norvegicus [12] = assay: Increase in vaginal secretion in ovariectomized rat at 1 mg/kg, po administered daily measured after 2 weeks […]; format: functional, organism-based; parameters: dose 1 mg/kg
In short: (§2)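 Ovariectomized adult female rats dosed daily by oral gavage (0.5% Methocel suspension) for 2 or 6 weeks from 24 h after surgery. Vaginal fluid collected with a cotton swab and its absolute weight determined per animal.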

Rattus norvegicus [13] = assay: Decrease in bone resorption in ovariectomized rat assessed as decrease in urine deoxypyridinoline level at 1 mg/kg, po administered daily measured after 6 weeks; format: functional, organism-based; parameters: dose 1 mg/kg
In short: (§3)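 Adult (>6 months) female rats, housed singly on a casein-based diet, ovariectomized under sterile conditions and anesthesia; 6-14 per group. From 24 h after surgery, daily oral gavage of an aqueous suspension in 0.5% Methocel for 2 or 6 weeks. […] Urine deoxypyridinoline measured as bone-resorption marker.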

Rattus norvegicus [14] = assay: Decrease in tail skin temperature rise in morphine-addicted Sprague-Dawley rat hot flush model at 1.4 mg/kg, po administered daily measured for 60 mins after naloxone-induced morphine withdrawal; format: functional, organism-based; parameters: dose 1.4 mg/kg
In short: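 Adult female Sprague-Dawley rats (3 months), 8-25 per group, ovariectomized; oral gavage started 6 days post-surgery; morphine suspension 75 and 150 mg sc on treatment days 3 and 5; last day ketamine 80 mg/kg im, tail thermistor baseline ~20 min, naloxone 2.0 mg/kg sc, tail skin temperature for 60 min; multiple comparisons per time point.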

Rattus norvegicus [15] = assay: Increase in uterine weight in ovariectomized rat osteopenia model at 1.4 mg/kg, po administered daily measured after 6 weeks; format: functional, organism-based; parameters: dose 1.4 mg/kg
Rattus norvegicus [16] = assay: Estrogenic activity in ovariectomized rat assessed as minor increase in uterine epithelial thickness at 1.4 mg/kg, po administered daily measured after 6 week by immunohistochemical analysis; format: functional, organism-based; parameters: dose 1.4 mg/kg
Rattus norvegicus [17] = assay: Increase in uterine weight in ovariectomized rat osteopenia model at 1 mg/kg, po administered daily measured after 6 weeks; format: functional, organism-based; parameters: dose 1 mg/kg
Rattus norvegicus [18] = assay: Decrease in bone resorption in ovariectomized rat assessed as decrease in urine deoxypyridinoline level at 1.4 mg/kg, po administered daily measured after 6 weeks; format: functional, organism-based; parameters: dose 1.4 mg/kg
Rattus norvegicus [19] = assay: Increase in vaginal fluidity in ovariectomized rat at 0.1 mg/kg, po administered daily measured after 6 weeks by cytology analysis; format: functional, organism-based; parameters: dose 0.1 mg/kg; in short: as §2
Rattus norvegicus [20] = assay: Decrease in bone resorption in ovariectomized rat assessed as decrease in urine deoxypyridinoline level at 0.1 mg/kg, po administered daily measured after 6 weeks; format: functional, organism-based; parameters: dose 0.1 mg/kg; in short: as §3
Rattus norvegicus [21] = assay: Decrease in tail skin temperature rise in morphine-addicted Sprague-Dawley rat hot flush model at 0.3 mg/kg, po administered daily measured for 60 mins after naloxone-induced morphine withdrawal; format: functional, organism-based; parameters: dose 0.3 mg/kg
In short: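 Ovariectomized adult female Sprague-Dawley rats (3 months), 8-25 per group; oral gavage starting 6 days post-ovariectomy, sesame oil vehicle, suspension. Morphine given sc at 75 and 150 mg on treatment days 3 and 5. On the last day, under ketamine (80 mg/kg, im), tail thermistor; baseline about 20 min, then naloxone 2.0 mg/kg sc and tail skin temperature recorded 60 min. Multiple comparisons at each time point.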

| pIC50 (Estrogen receptor beta) | pIC50 (Estrogen receptor [2]) | pIC50 (Estrogen receptor [4]) | Compound | inhibition in vivo at 1 mg/kg (Rattus norvegicus [3]) | also measured |
| --- | --- | --- | --- | --- | --- |
| 7.57 | 7.06 | 8.92 | Oc1ccc2c(c1)O[C@H](c1ccc(OCCN3CCSCC3)cc1)C1=C2CCOc2cc(O)ccc21 | 85% | bioavailability [5]: 9%; Cmax [6]: 89 ng/mL; half-life [7]: 5.28 h; Tmax [8]: 4.8 h; AUC [9]: 1530 ng·h/mL |
| 7.70 | 6.54 | 8.27 | CC(C)N(CCOc1ccc([C@H]2Oc3cc(O)ccc3C3=C2c2ccc(O)cc2OCC3)cc1)C(C)C | 30% | – |
| 6.97 | 6.95 | 8.30 | CCN(CC)CCOc1ccc([C@H]2Oc3cc(F)ccc3C3=C2c2ccc(O)cc2OCC3)cc1 | 80% | – |
| 7.96 | < 5.00 | 6.51 | OCCOc1ccc(C2Oc3cc(O)ccc3C3=C2c2ccc(O)cc2OCC3)cc1 (centres undefined) | 0% | – |
| 6.42 | < 5.00 | 6.82 | Oc1ccc2c(c1)O[C@H](c1cccc(OCCN3CCCCC3)c1)C1=C2CCOc2cc(O)ccc21 | 0% | – |
| 7.20 | 7.59 | 8.20 | Oc1ccc2c(c1)O[C@@H](c1ccc(OCCN3CCCCC3)cc1)C1=C2CCOc2ccccc21 | 12% | – |
| 7.62 | 6.82 | 8.38 | COc1ccc2c(c1)OCCC1=C2[C@H](c2ccc(OCCN3CCCCC3)cc2)Oc2cc(O)ccc21 | 20% | – |
| 6.70 | 6.59 | 7.00 | Oc1ccc2c(c1)O[C@H](c1ccc(OCCN3CCCCC3)cc1)C1=C2CCOc2ccccc21 | 5% | bioavailability [5]: 9%; Cmax [6]: 30 ng/mL; half-life [7]: 5.28 h; Tmax [8]: 4.8 h; AUC [9]: 1130 ng·h/mL |

The next lines start with the molecule.

| Compound | pIC50 (Estrogen receptor beta) | pIC50 (Estrogen receptor [2]) | pIC50 (Estrogen receptor [4]) | inhibition in vivo at 1 mg/kg (Rattus norvegicus [3]) | also measured |
| --- | --- | --- | --- | --- | --- |
| CN(C)CCOc1ccc([C@@H]2Oc3cc(O)ccc3C3=C2c2ccc(O)cc2OCC3)cc1 | 7.92 | 6.39 | 7.96 | 0% | stimulation at 1 mg/kg (Rattus norvegicus [1]): 100% |
| CN(C)CCOc1ccc([C@@H]2Oc3ccccc3C3=C2c2ccc(O)cc2OCC3)cc1 | 7.64 | – | – | 18% | stimulation at 1 mg/kg (Rattus norvegicus [1]): 70% |
| O=C(c1ccc(OCCN2CCCCC2)cc1)c1c(-c2ccc(O)cc2)sc2cc(O)ccc12 [RALOXIFENE] | – | – | – | 105% | Activity (Rattus norvegicus [10]): Active; Activity (Rattus norvegicus [11]): Active; Activity (Rattus norvegicus [12]): inactive; Activity (Rattus norvegicus [13]): Active |
| CC(C)(C)C(=O)Oc1ccc2c(c1)O[C@H](c1ccc(OCCN3CCCCC3)cc1)C1=C2COc2cc(OC(=O)C(C)(C)C)ccc21 | – | – | – | – | Activity (Rattus norvegicus [14]): Active; Activity (Rattus norvegicus [15]): Active; Activity (Rattus norvegicus [16]): Active; Activity (Rattus norvegicus [17]): inactive; Activity (Rattus norvegicus [18]): Active |
| CCN(CC)CCOc1ccc([C@@H]2Oc3ccccc3C3=C2c2ccc(O)cc2OCC3)cc1 | 7.55 | 6.88 | 8.05 | 30% | stimulation at 1 mg/kg (Rattus norvegicus [1]): 100% |
| Oc1ccc2c(c1)O[C@H](c1ccc(OCCN3CCCCCC3)cc1)C1=C2CCOc2ccccc21 | 6.85 | 5.57 | 7.07 | 11% | – |
| CC/C(=C(\c1ccccc1)c1ccc(OCCN(C)C)cc1)c1ccccc1 [TAMOXIFEN] | – | – | – | 0% | stimulation at 1 mg/kg (Rattus norvegicus [1]): 109% |
| CN(C)CCOc1ccc([C@@H]2Oc3cc(O)ccc3C3=C2c2ccccc2OCC3)cc1 | 7.52 | 6.80 | 7.95 | 20% | – |
| COc1ccc2c(c1)O[C@@H](c1ccc(OCCN3CCCCC3)cc1)C1=C2CCOc2cc(O)ccc21 | 7.20 | 7.59 | 8.20 | 12% | – |
| Oc1ccc2c(c1)O[C@H](c1ccc(OCCN3CCOCC3)cc1)C1=C2CCOc2cc(O)ccc21 | 7.46 | 7.37 | 8.80 | 40% | – |
| O=C1CCC(=O)N1CCCOc1ccc([C@@H]2Oc3cc(O)ccc3C3=C2c2ccc(O)cc2OCC3)cc1 | 8.25 | < 5.00 | 7.39 | 0% | – |
| CC(C)N(CCOc1ccc([C@@H]2Oc3cc(O)ccc3C3=C2c2ccc(O)cc2OCC3)cc1)C(C)C | 7.73 | 7.46 | 8.25 | 30% | stimulation at 1 mg/kg (Rattus norvegicus [1]): 80% |
| CN1CCN(CCOc2ccc([C@@H]3Oc4cc(O)ccc4C4=C3c3ccc(O)cc3OCC4)cc2)CC1 | 6.24 | < 5.00 | 6.51 | 5% | – |
| C#C[C@]1(O)CC[C@H]2[C@@H]3CCc4cc(O)ccc4[C@H]3CC[C@@]21C | – | – | – | – | Activity (Rattus norvegicus [19]): Active; Activity (Rattus norvegicus [20]): Active; Activity (Rattus norvegicus [21]): Active |
